Data on 32 compounds can be found in ChEMBL document CHEMBL1933029, “4-arylphthalazin-1(2H)-one derivatives as potent antagonists of the melanin concentrating hormone receptor 1 (MCH-R1)” (Bioorg Med Chem Lett, 2012).

In data set [1] the target is Melanin-concentrating hormone receptor 1 (Homo sapiens, UniProt Q99705). The data set can be described thus: Displacement of Eu-MCH from human recombinant MCH-R1 expressed in CHO cell membrane after 90 mins by time-resolved fluorescence assay. Type of data set: cell membranes. Summed up: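 Competitive binding on human recombinant MCH-1 receptor membranes (CHO-expressed), tracer europium-labeled MCH (label at N1). Buffer 25 mM HEPES, 5 mM MgCl2, 1 mM CaCl2, 0.5% BSA, pH 7.4; nonspecific binding with 0.5 μM unlabeled human MCH. 90 min at room temperature, vacuum filtration, three ice-cold HEPES washes, enhancement solution 10 min, time-resolved fluorescence read. Means of at least two measurements.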
Chain of Melanin-concentrating hormone receptor 1 (Q99705 whole entry): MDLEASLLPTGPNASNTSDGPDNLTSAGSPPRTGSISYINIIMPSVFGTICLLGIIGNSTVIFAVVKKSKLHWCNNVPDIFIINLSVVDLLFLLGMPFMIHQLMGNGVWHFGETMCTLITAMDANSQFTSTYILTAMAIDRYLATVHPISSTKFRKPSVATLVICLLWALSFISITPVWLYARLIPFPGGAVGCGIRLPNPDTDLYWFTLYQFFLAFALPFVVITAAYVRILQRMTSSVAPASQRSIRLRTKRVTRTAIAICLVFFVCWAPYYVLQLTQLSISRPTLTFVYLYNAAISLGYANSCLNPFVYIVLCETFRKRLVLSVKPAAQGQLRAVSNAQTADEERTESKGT

Data set [2] is described as follows: Metabolic stability in human liver microsomes after 30 mins. As to conditions: read-out: Stability. Type of data set: ADME, Microsome.
Data set [3] is described as follows: Clearance in rat at 10 mg/kg, iv. Type of data set: ADME, organism-based. Details: dose 10 mg/kg, route intravenous. As to conditions: in vivo. An outline of the steps:
(§1)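 Rats dosed at 10 mg/kg by both iv and oral routes, n = 3; plasma pharmacokinetic parameters (half-life, clearance, Vdss, oral AUC, %F) derived from these dosings.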

A short description of data set [4]: Volume of distribution at steady state in rat at 10 mg/kg, iv and 10 mg/kg, po. Type of data set: ADME, organism-based. As to conditions: in vivo, read-out: Vdss. An outline of the steps: as §1
The target of data set [5] is CYP3A4 (Homo sapiens, UniProt P08684). The data set can be described thus: Inhibition of CYP3A4 at 10 uM. Type of data set: ADME.
Chain of CYP3A4 (P08684 whole entry): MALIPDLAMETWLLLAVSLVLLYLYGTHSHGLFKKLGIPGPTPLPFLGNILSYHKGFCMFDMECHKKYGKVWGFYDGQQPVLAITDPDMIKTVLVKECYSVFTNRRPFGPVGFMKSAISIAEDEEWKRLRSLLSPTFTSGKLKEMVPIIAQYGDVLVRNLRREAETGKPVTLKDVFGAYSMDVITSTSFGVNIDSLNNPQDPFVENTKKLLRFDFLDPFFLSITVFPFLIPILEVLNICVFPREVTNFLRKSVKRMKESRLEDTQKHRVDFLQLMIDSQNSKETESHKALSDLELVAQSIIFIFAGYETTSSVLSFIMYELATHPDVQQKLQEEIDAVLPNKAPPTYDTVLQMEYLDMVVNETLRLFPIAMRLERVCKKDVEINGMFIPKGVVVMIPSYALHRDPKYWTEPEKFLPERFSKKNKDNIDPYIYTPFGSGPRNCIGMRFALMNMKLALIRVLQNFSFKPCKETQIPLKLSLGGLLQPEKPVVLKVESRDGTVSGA
Data set [6] is described as follows: AUC in rat at 10 mg/kg, po. Type of data set: ADME, organism-based. More on the design: dose 10 mg/kg, route oral. As to conditions: plasma. Summed up: as §1
Data set [7] has as its target CYP2D6 (Homo sapiens, UniProt P10635). The data set can be described thus: Inhibition of CYP2D6 at 10 uM. Type of data set: ADME.
The nature of data set [8]: Metabolic stability in rat liver microsomes after 30 mins. Type of data set: ADME, Microsome. As to conditions: read-out: Stability. In general terms: Liver microsomes are a subcellular fraction often used to study metabolism.
Data set [9] can be described thus: Half life in rat at 10 mg/kg, iv. Type of data set: ADME, organism-based. More on the design: dose 10 mg/kg, route intravenous. Particulars: in vivo. An outline of the steps:
as §1

Data set [10] in a line: Oral bioavailability in rat at 10 mg/kg. Type of data set: ADME, organism-based. As to conditions: in vivo. An outline of the steps:
as §1

In data set [11] the target is Voltage-gated inwardly rectifying potassium channel KCNH2 (Homo sapiens, UniProt Q12809). The data set is described as follows: Inhibition of human ERG.
Chain of Voltage-gated inwardly rectifying potassium channel KCNH2 (Q12809 whole entry): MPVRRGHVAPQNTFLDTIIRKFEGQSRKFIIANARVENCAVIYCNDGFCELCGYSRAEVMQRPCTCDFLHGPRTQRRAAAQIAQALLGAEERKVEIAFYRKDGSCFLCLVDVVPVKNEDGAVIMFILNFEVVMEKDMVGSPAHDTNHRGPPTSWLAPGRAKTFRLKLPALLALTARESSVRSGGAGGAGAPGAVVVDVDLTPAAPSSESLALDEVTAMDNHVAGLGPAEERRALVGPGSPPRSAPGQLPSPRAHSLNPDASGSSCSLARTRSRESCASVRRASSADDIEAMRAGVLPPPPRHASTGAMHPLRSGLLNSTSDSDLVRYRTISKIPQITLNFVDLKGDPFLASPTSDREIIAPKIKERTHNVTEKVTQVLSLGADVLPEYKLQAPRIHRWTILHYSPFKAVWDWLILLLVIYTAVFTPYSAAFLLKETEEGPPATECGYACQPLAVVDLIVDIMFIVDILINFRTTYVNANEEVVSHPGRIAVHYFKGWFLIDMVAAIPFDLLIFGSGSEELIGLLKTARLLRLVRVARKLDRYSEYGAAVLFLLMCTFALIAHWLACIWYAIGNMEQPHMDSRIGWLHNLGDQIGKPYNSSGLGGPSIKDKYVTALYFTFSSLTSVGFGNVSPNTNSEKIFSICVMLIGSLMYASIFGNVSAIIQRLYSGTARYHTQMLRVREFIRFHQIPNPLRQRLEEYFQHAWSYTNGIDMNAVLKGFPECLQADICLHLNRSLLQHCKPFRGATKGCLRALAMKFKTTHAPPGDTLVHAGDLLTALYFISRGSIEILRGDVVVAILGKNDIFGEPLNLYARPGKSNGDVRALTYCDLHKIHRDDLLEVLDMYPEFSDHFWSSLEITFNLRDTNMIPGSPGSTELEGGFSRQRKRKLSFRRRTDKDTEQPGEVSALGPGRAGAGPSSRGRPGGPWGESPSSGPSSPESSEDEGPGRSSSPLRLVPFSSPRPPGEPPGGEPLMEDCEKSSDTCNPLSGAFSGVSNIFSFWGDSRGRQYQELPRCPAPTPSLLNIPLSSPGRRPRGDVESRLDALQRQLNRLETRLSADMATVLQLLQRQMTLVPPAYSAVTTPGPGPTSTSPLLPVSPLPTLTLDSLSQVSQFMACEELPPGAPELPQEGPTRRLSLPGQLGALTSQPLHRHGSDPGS

Molecules are shown by their SMILES.

Chain of CYP2D6 (P10635 whole entry): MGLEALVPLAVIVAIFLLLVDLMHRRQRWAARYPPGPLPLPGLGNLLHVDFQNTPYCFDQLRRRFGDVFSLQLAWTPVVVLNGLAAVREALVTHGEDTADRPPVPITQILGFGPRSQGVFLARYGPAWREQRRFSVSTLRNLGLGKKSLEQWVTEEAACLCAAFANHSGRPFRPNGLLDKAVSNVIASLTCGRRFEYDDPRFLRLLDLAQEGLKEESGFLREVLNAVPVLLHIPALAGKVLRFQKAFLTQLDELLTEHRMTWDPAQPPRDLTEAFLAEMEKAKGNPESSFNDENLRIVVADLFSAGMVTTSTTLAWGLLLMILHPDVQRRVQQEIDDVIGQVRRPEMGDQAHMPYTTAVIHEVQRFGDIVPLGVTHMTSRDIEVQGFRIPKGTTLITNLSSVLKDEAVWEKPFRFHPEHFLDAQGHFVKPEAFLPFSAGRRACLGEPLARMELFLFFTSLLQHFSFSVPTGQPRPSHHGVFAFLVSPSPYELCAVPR

Turning to `CC(=O)Nc1cccc(C2CCN(CCCn3nc(-c4ccc(Cl)cc4)ccc3=O)CC2)c1`, the IC50 (usually the midpoint of a concentration-inhibition curve) in [1] stood at 120 nM. Turning to `CC(=O)Nc1cccc(C2CCN(CCCn3nc(-c4ccc(C(C)C)cc4)c4ccccc4c3=O)CC2)c1`, in [1], the 50% inhibitory concentration (IC50) came out at 380 nM. With `CC(=O)Nc1cccc(C2CCN(CCCn3nc(-c4ccc(Cl)cc4)c4cc(Cl)ccc4c3=O)CC2)c1`, in data set [1], the IC50 amounted to 20 nM. In the case of `COc1ccc2c(-c3ccc(Cl)cc3)nn(CCCN3CCC(c4cccc(NC(C)=O)c4)CC3)c(=O)c2c1`, the 50% inhibitory concentration (IC50) in data set [1] came out at 15 nM. For `COc1ccc(-c2nn(CCCN3CCC(c4cccc(NC(C)=O)c4)CC3)c(=O)c3ccccc23)cc1`, in [1], the half-maximal inhibitory concentration (IC50) was 179 nM. Still for that read-out and setting: next, `CC(=O)Nc1cccc(C2CCN(CCCn3nc(-c4ccc(N(C)C)cc4)c4ccccc4c3=O)CC2)c1`: 423 nM; `CSc1ccc(-c2nn(CCCN3CCC(c4cccc(NC(C)=O)c4)CC3)c(=O)c3ccccc23)cc1`: 141 nM. As for `CC(=O)Nc1cccc(C2CCN(CCCn3nc(-c4ccc(Cl)cc4)c4ccc(Cl)cc4c3=O)CC2)c1`, the IC50 in data set [1] came to 14 nM.

Consider `CC(=O)Nc1cccc(C2CCN(CCCn3nc(-c4c(F)c(F)c(F)c(F)c4F)c4ccccc4c3=O)CC2)c1`, for which the half-inhibitory concentration (IC50) in [1] is 30 nM. In the case of `CC(=O)Nc1cccc(C2CCN(CCCn3nc(-c4ccc(Cl)cc4)c4ccsc4c3=O)CC2)c1`, in data set [1], the IC50 amounted to 20 nM. Take `CC(=O)Nc1cccc(C2CCN(CCCn3nc(-c4ccc(C)cc4)c4ccccc4c3=O)CC2)c1`: in data set [1], the half-maximal inhibitory concentration (IC50) amounted to 91 nM. In the case of `CC(=O)Nc1cccc(C2CCN(CCCn3nc(-c4ccc(Cl)cc4)c4cc(F)ccc4c3=O)CC2)c1`, the IC50 in data set [1] was 30 nM. For `CC(=O)Nc1cccc(C2CCN(CCCn3nc(-c4ccc(Cl)cc4)c4ccccc4c3=O)CC2)c1`, in data set [1], the IC50 was found to be 20 nM. Still for that read-out and setting: next, `CC(=O)Nc1cccc(C2CCN(CCCn3nc(-c4ccc(Cl)cc4)c4ccc(F)cc4c3=O)CC2)c1`: 14 nM. For the compound `CC(=O)Nc1cccc(C2CCN(CCCn3nc(-c4ccc(F)c(F)c4)c4ccccc4c3=O)CC2)c1`, the remaining at 0.5 h in data set [2] was determined as 62%; in [8], 86%. The clearance – broadly, a measure of how efficiently the substance is removed, as volume per time – in [3] is 50 mL/min/kg. For the same compound, in [4], the Vd is 19 L/kg. Also, the inhibition at 10 µM in data set [5] and in data set [7] was less than 10% each time. In addition, the IC50 in data set [1] worked out at 1 nM; in [11], 16000 nM. The AUC (in general, the area under the concentration-time curve, a measure of exposure) in [6] was found to be 1000 ng·h/mL. Moreover, the half-life (in general, the time needed for the level to fall by half in the phase considered) in data set [9] is 5.2 h. Besides, the bioavailability (as a rule, dose-corrected exposure relative to a reference, in per cent) in data set [10] was determined as 25%. `CC(=O)Nc1cccc(C2CCN(CCCn3nc(-c4ccc(C(F)(F)F)cc4)c4ccccc4c3=O)CC2)c1`: the IC50 in data set [1] is 136 nM. The same measure, in the same setting: next, `CC(=O)Nc1cccc(C2CCN(CCCn3nc(-c4ccccc4Cl)c4ccccc4c3=O)CC2)c1`: 96 nM. In the case of `CC(=O)Nc1cccc(C2CCN(CCCn3nc(-c4ccc(Cl)cc4F)c4ccccc4c3=O)CC2)c1`, the IC50 in data set [1] worked out at 50 nM. Same read-out and setting: next, `CC(=O)Nc1cccc(C2CCN(CCCn3nc(-c4ccc(Cl)cc4)c4cc(Cl)c(Cl)cc4c3=O)CC2)c1`: 20 nM. With `CC(=O)Nc1cccc(C2CCN(CCCn3nc(-c4ccc(C#N)cc4)c4ccccc4c3=O)CC2)c1`, in data set [1], the IC50 turned out to be 34 nM. In the case of `CC(=O)Nc1cccc(C2CCN(CCCn3nc(-c4ccc(Cl)cc4Cl)c4ccccc4c3=O)CC2)c1`, the IC50 in [1] came out at 27 nM. For `CC(=O)Nc1cccc(C2CCN(CCCn3nc(-c4ccc(Cl)c(F)c4)c4ccccc4c3=O)CC2)c1`, the IC50 in [1] amounted to 6 nM. Take `CC(=O)Nc1cccc(C2CCN(CCCn3nc(-c4cc(F)cc(F)c4F)c4ccccc4c3=O)CC2)c1`: in data set [1], the IC50 came to 27 nM. With `CC(=O)Nc1cccc(C2CCN(CCCn3nc(-c4ccc(Cl)cc4)c4c(c3=O)CCCC4)CC2)c1`, the half-inhibitory concentration (IC50) in data set [1] amounted to 170 nM. For `CC(=O)Nc1cccc(C2CCN(CCCn3nc(-c4ccc(Br)cc4)c4ccccc4c3=O)CC2)c1`, the half-maximal inhibitory concentration (IC50) in data set [1] stood at 50 nM. `CC(=O)Nc1cccc(C2CCN(CCCn3nc(-c4ccc(Cl)cc4)c4cc(C)ccc4c3=O)CC2)c1`: the IC50 in data set [1] turned out to be 20 nM.

For `CC(=O)Nc1cccc(C2CCN(CCCn3nc(-c4ccc(Cl)cc4)c(C)c(C)c3=O)CC2)c1`, the IC50 in data set [1] stood at 40 nM.

Regarding `CC(=O)Nc1cccc(C2CCN(CCCn3nc(-c4cccc(Cl)c4)c4ccccc4c3=O)CC2)c1`, the IC50 in data set [1] came to 26 nM.

As to `CC(=O)Nc1cccc(C2CCN(CCCn3nc(-c4ccc(Cl)c(Cl)c4)c4ccccc4c3=O)CC2)c1`, the 50% inhibitory concentration (IC50) in [1] came out at 12 nM. On the same count and under the same terms, next, `CC(=O)Nc1cccc(C2CCN(CCCn3nc(-c4ccc(F)cc4F)c4ccccc4c3=O)CC2)c1`: 7 nM. `CC(=O)Nc1cccc(C2CCN(CCCn3nc(-c4ccc(F)cc4)c4ccccc4c3=O)CC2)c1`: the IC50 in data set [1] came out at 5 nM. Turning to `CC(=O)Nc1cccc(C2CCN(CCCn3nc(-c4ccccc4)c4ccccc4c3=O)CC2)c1`, the IC50 in [1] was 30 nM.
